Measured values published in PubChem BioAssay AID651938 (NMMLSC, 2012).

Target: Fluorogen activating protein scFv HL1.1-TO1 (AM2.2, synthetic construct)
Assay: competition with TO1-2p for soluble AM2.2 – biochemical, soluble FAP, fluorescence competition, artefact control for beta2AR internalization ligand project, dose response (AID 651938)
Settings: Soluble FAP AM2.2 with TO1-2p fluorogen
Procedure, shortened: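 material = soluble purified FAP AM2.2 | buffer or medium = cPBS | reagent = fluorogen TO1-2p at ten times its Kd | dosing = serial dilution series, water-diluted DMSO stocks | read-out basis = EC50 from variable-slope sigmoidal curve fit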

EC50 [µM]	SMILES
2.73	CN(CC(=O)N1CCN(c2ccccn2)CC1)S(=O)(=O)c1ccc(Cl)cc1
19.8	Cc1ccc(S(=O)(=O)N(C)CC(=O)N2CCN(c3ccccn3)CC2)cc1
